Beta apoptosis – blocks beta cell apoptosis. INS-1E cytokine-induced death, ATP luminescence, 48 h; percent of positive-control rescue, neutral wells zero. protection from apoptosis, % (no concentration beside the values). actives 0.8% (n = 300,000). AID 435005;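 active means Every replicate reaches about 75%, or at least half do and their mean reaches it too, limit read from the data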;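 further: higher means more ATP so stronger rescue from cytokine killing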
T cruzi inh – T. cruzi replication inhibition; T. cruzi beta-gal in NIH3T3, luminescence, 90 h; inhibition, % (test concentration not listed); actives 1.4% (n = 300,000);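 active means mean inhibition across valid replicates above about 55%, limit read from the data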;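 further: signal also drops with host cell toxicity which is not excluded here; higher percent means less beta-gal luminescence so fewer parasites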
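Assay system: NIH/3T3 fibroblasts plus reporter T. cruzi. Amount: NIH/3T3 cells, 5,000 per well. Buffer or medium: DMEM, 2% fetal bovine serum. Doses: compound pinned at 50 nL/well, DMSO. Schedule: ≥90 h infection period, 3 h prior cell attachment. Signal: luminescent β-galactosidase signal after 60 min lysis. Read-out: parasite load inhibition, %.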
KLF5 inh – suppresses KLF5 promoter-driven expression. actives 0.23% (n = 290,000). DLD-1 KLF5 promoter-luciferase reporter, luminescence. inhibition, % at 5 µM;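 active means inhibition above a per-plate limit of that plate's mean compound inhibition plus 3 SD, cut at about 60% in these data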;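 further: higher means less KLF5 promoter-driven luciferase light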
A1 inh – inhibitors of the anti-apoptotic protein A1, read as caspase activation; MEF A1-2A-BIM cells, Caspase-Glo 3/7 luminescence, 3 h; percent of clofoctol response, vehicle zero; caspase activation, % (test concentration not listed); AID 2462; actives 0.066% (n = 330,000);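 active means over half of replicate activation scores above 10%, or exactly half above 10 with the replicate mean above 10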
HIF activator – HIF pathway transcriptional activation. activation, % at 7.5 µM (by protocol). U2OS HRE-luciferase reporter, luminescence; normalized: DMSO 0%, desferrioxamine 100%. AID 1910. actives 0.32% (n = 300,000);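 active means mean activation of at least 10% of the iron chelator positive control signal, with at least half of replicates also reaching 10%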
Large screens that a line does not name were inactive. A selection: hits, their analogues and other compounds. The true share with any hit is near 2.3%.

Cc1noc(/C=C/N(C)C)c1S(=O)(=O)N1CCCC(C(=O)NC2CCCCC2)C1 (stereo unspecified)	T cruzi inh 62
NC(=S)N/N=C/c1ccc(C23CC4CC(CC(C4)C2)C3)cc1	Beta apoptosis 77.1, T cruzi inh 77.4
CCN(CC)CCSc1nnc2c3cc(C)ccc3n(Cc3ccccc3)c2n1	T cruzi inh 58
Clc1ccc(OCCn2ccnc2)cc1Cl	T cruzi inh 59.2
N#Cc1ccccc1N1CCN(C(=O)c2ccc(NC(=O)c3ccc(Br)o3)cc2)CC1	none (no result: T cruzi inh, KLF5 inh, HIF activator)
CCCN(C(=O)CCOc1ccc(C(C)(C)C)cc1)c1c(N)n(Cc2ccccc2)c(=O)[nH]c1=O	none (no result: Beta apoptosis, KLF5 inh)
O=C(CCCN1C(=O)c2ccccc2C1=O)NCCc1ccc(OC(F)F)cc1	none
Cn1nnnc1Sc1ncnc2scc(-c3cc4ccccc4o3)c12	Beta apoptosis 88.9 (no result: T cruzi inh, KLF5 inh, HIF activator)
Oc1ccc(CN2CCCc3ccccc32)c2cccnc12	Beta apoptosis 103.4
CC1CCN(CC(O)COCCC23CC4CC(CC(C4)C2)C3)CC1 (stereo unspecified)	T cruzi inh 61.2
CN1CCN(NC(=O)NC2CCCCC2)CC1	none
CCCCCn1nc(C(=O)N(CC)c2c(N)n(CCCC)c(=O)[nH]c2=O)c2ccccc2c1=O	none (no result: T cruzi inh, KLF5 inh, HIF activator)
O=C(NCc1cccnc1)c1ccc([N+](=O)[O-])cc1	Beta apoptosis 103
Cc1sc2ncnc(N3CCC(C(=O)Nc4nc(-c5cccs5)cs4)CC3)c2c1C	T cruzi inh 64 (no result: KLF5 inh)
Cc1ccc(C2CC(c3ccc(C)cc3)n3nc(N)nc3N2)cc1 (stereo unspecified)	Beta apoptosis 103
Oc1[nH]c2ccc(Br)cc2c1N=Nc1ccc(C(F)(F)F)cn1	T cruzi inh 74.6
CCOC(=O)Nc1ccc2c(c1)N(C(=O)CN1CCN(C)CC1)c1ccccc1S2	T cruzi inh 71
CCN(CC)c1ccc(NC(=O)c2cccc(OC)c2)c(C)c1	none
Cc1cc(Br)cc(C)c1OCCCCN(C)C	T cruzi inh 63.0
CCCCOc1ccc(C(=O)NCC(=O)NCC2CCCO2)cc1 (stereo unspecified)	none
O=C(C1=NN(c2ccccc2)C(=O)CC1)N1CCc2ccccc2C1	none
CCN(CC)c1ccc(NC(=O)CSc2nc3nc(C)cc(C)c3c(=O)[nH]2)cc1	HIF activator 386 (no result: KLF5 inh)
CC(=O)Nc1ccc(S(=O)(=O)NCCC(=O)OCC(=O)N2CCN(C(=O)c3ccco3)CC2)cc1	none
CC(C)(C)c1ccc(/C=N/Nc2cccc(C(=O)O)c2)cc1	none
Fc1ccc(F)c(C2=NNC(=Nc3ccccc3F)SC2)c1	none
CC(C)(C)Sc1ccc2nc3c(n2c1)CCCC3	Beta apoptosis 101
O=[N+]([O-])c1cccc(/C=C/c2ccc3cccc(O)c3n2)c1	HIF activator 13.3
COc1ccc(CN2CCCCCC2)cc1OC	none (no result: KLF5 inh)
O=C(O)Cc1cn(Cc2cccc(Cl)c2)c2ccccc12	none
CC(=O)Nc1ccc(S(=O)(=O)NNc2ccc([N+](=O)[O-])cc2)cc1	none (no result: Beta apoptosis)
O=C(N/N=C/c1ccc([N+](=O)[O-])o1)c1cc(-c2cccc(Br)c2)nc2ccccc12	T cruzi inh 63
O=C(NC1CCCCC1)C(c1ccccn1)N(C(=O)c1csnn1)c1ccccc1F (stereo unspecified)	none
COc1ccc(S(=O)(=O)N2CCOC2CNC(=O)C(=O)NCCN2CCOCC2)cc1 (stereo unspecified)	none
COc1cnc(-c2ccccn2)nc1Oc1ccc(Cl)c2ccccc12	Beta apoptosis 97.4
CCOC(=O)C1CCN(Cc2ccccc2C(F)(F)F)CC1	none
CC(C)c1nc(CNC(=O)CCc2nnc(-c3ccsc3)o2)cs1	HIF activator 49
